Experimental data published in ChEMBL document CHEMBL1142321, “Selection of a respiratory syncytial virus fusion inhibitor clinical candidate. 2. Discovery of a morpholinopropylaminobenzimidazole derivative (TMC353121)” (J Med Chem, 2008).
≈ marks a conversion by molar mass, not a printed value.

Experiments:
[1] = tested on: Respiratory syncytial virus; assay: Antiviral activity in RSV infected cotton rat model assessed as log reduction of viral titer at 10 mg/kg, iv after 3 hrs of viral challenge; type: functional
Method in brief: (§1)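 Cotton rats received a single iv dose at set times before (minus) or after (plus) RSV challenge. Day 4 after challenge, lungs flushed with physiological water and BALF virus titre measured by plaque titration. Log reduction calculated against untreated controls.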

[2] = AUC (0 to infinity) in Sprague-Dawley rat plasma at 10 mg/kg, po; type: ADME, organism-based; design: time infinity, dose 10 mg/kg, route oral
[3] = tested on: Respiratory syncytial virus; assay: Antiviral activity in RSV infected cotton rat model assessed as log reduction of viral titer at 10 mg/kg, iv 24 hrs prior to viral challenge; type: functional; method in brief: as §1
[4] = tested on: Respiratory syncytial virus; assay: Antiviral activity in RSV infected cotton rat model assessed as log reduction of viral titer at 2 mg/kg, iv 5 mins prior to viral challenge; type: functional; method in brief: as §1
[5] = tested on: Respiratory syncytial virus; assay: Antiviral activity in RSV infected cotton rat model assessed as log reduction of viral titer at 0.25 mg/mL by aerosol administration 1 hr prior to viral challenge; type: functional
Method in brief: (§2)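 Single aerosol from an ultrasonic nebulizer for 1 h, given 1 h before RSV challenge; dose stated as drug concentration in the nebulizer reservoir. BALF collected by lung flushing with physiological water 4 days after challenge. Virus titre measured by plaque titration; log reduction calculated against untreated control animals.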

[6] = tested on: Respiratory syncytial virus; assay: Antiviral activity against RSV Cl11 replication in HeLa cells; type: functional, organism-based; conditions: for EC50: human respiratory syncytial virus, HeLa
Method in brief: (§3)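 HeLaM epithelial-like cells infected with RSV with or without a range of compound concentrations; viability read by MTT after 1 week incubation. OD measured spectrophotometrically and pEC50 derived. Virus, cell and cytotoxicity controls on every plate, reference compounds in every test; runs failing control criteria rejected.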

[7] = tested on: Respiratory syncytial virus; assay: Antiviral activity in RSV infected cotton rat model assessed as log reduction of viral titer at 10 mg/kg, iv 96 hrs prior to viral challenge; type: functional; method in brief: as §1
[8] = tested on: Respiratory syncytial virus; assay: Antiviral activity against RSV R6LO replication in HeLa cells; type: functional, organism-based; conditions: for EC50: human respiratory syncytial virus, HeLa; method in brief: as §3
[9] = tested on: Respiratory syncytial virus; assay: Antiviral activity against RSV LO replication in HeLa cells; type: functional, organism-based; method in brief: as §3
[10] = Cmax in Sprague-Dawley rat plasma at 10 mg/kg, po; type: ADME, organism-based; design: dose 10 mg/kg, route oral
[11] = tested on: Respiratory syncytial virus; assay: Antiviral activity in RSV infected cotton rat model assessed as log reduction of viral titer at 5 mg/mL by aerosol administration 1 hr prior to viral challenge; type: functional; method in brief: as §2
[12] = tested on: Respiratory syncytial virus; assay: Antiviral activity in RSV infected cotton rat model assessed as log reduction of viral titer at 40 mg/kg, po 2 hrs prior to viral challenge; type: functional
Method in brief: (§4)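 Cotton rats dosed once orally by gavage 2 h before RSV challenge. BALF obtained by lung lavage with physiological water 4 days after challenge, virus titred by plaque assay. Log reduction expressed versus untreated control animals.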

[13] = Plasma clearance in Sprague-Dawley rat at 2 mg/kg, iv; type: ADME, organism-based; design: dose 2 mg/kg, route intravenous
[14] = tested on: Respiratory syncytial virus; assay: Antiviral activity against RSV CI41 replication in HeLa cells; type: functional, organism-based; conditions: for EC50: human respiratory syncytial virus, HeLa; method in brief: as §3
[15] = Cytotoxicity against human HeLaM cells by MTT assay; type: functional, M-HeLa
[16] = tested on: Respiratory syncytial virus; assay: Antiviral activity against RSV CI42 replication in HeLa cells; type: functional, organism-based; conditions: for EC50: human respiratory syncytial virus, HeLa; method in brief: as §3
[17] = Absolute bioavailability in Sprague-Dawley rat plasma at 10 mg/kg, po; type: ADME, organism-based
[18] = tested on: Respiratory syncytial virus; assay: Antiviral activity in RSV infected cotton rat model assessed as log reduction of viral titer at 10 mg/kg, iv after 24 hrs of viral challenge; type: functional; method in brief: as §1
[19] = tested on: Respiratory syncytial virus; assay: Antiviral activity in RSV infected cotton rat model assessed as log reduction of viral titer at 10 mg/kg, iv 48 hrs prior to viral challenge; type: functional; method in brief: as §1
[20] = tested on: Respiratory syncytial virus; assay: Antiviral activity in RSV infected cotton rat model assessed as log reduction of viral titer at 1.25 mg/mL by aerosol administration 1 hr prior to viral challenge; type: functional; method in brief: as §2
[21] = tested on: Respiratory syncytial virus; assay: Antiviral activity in RSV infected cotton rat model assessed as log reduction of viral titer at 10 mg/kg, iv 72 hrs prior to viral challenge; type: functional; method in brief: as §1
[22] = Half life in Sprague-Dawley rat lung; type: ADME, organism-based
[23] = tested on: Respiratory syncytial virus; assay: Antiviral activity in RSV infected cotton rat model assessed as log reduction of viral titer at 10 mg/kg, iv 5 mins prior to viral challenge; type: functional; method in brief: as §1
[24] = tested on: Respiratory syncytial virus; assay: Antiviral activity in RSV infected cotton rat model assessed as log reduction of viral titer at 20 mg/mL by aerosol administration 1 hr prior to viral challenge; type: functional; method in brief: as §2
[25] = Volume of distribution in Sprague-Dawley rat plasma at 2 mg/kg, iv; type: ADME, organism-based; design: dose 2 mg/kg, route intravenous
[26] = tested on: Respiratory syncytial virus; assay: Antiviral activity against RSV R1LO replication in HeLa cells; type: functional, organism-based; conditions: for EC50: human respiratory syncytial virus, HeLa; method in brief: as §3
[27] = tested on: Respiratory syncytial virus; assay: Antiviral activity against RSV R2LO replication in HeLa cells; type: functional, organism-based; conditions: for EC50: human respiratory syncytial virus, HeLa; method in brief: as §3
[28] = tested on: Respiratory syncytial virus; assay: Antiviral activity against RSV CI57 replication in HeLa cells; type: functional, organism-based; conditions: for EC50: human respiratory syncytial virus, HeLa; method in brief: as §3
[29] = tested on: Respiratory syncytial virus; assay: Antiviral activity in RSV infected cotton rat model assessed as log reduction of viral titer at 10 mg/kg, po 2 hrs prior to viral challenge; type: functional; method in brief: as §4
[30] = tested on: Respiratory syncytial virus; assay: Antiviral activity in RSV infected cotton rat model assessed as log reduction of viral titer at 10 mg/kg, iv 1 hrs prior to viral challenge; type: functional; method in brief: as §1
[31] = AUC (0 to infinity) in Sprague-Dawley rat plasma at 2 mg/kg, iv; type: ADME, organism-based; design: time infinity, dose 2 mg/kg, route intravenous
[32] = Half life in Sprague-Dawley rat plasma at 2 mg/kg, iv; type: ADME, organism-based; design: dose 2 mg/kg, route intravenous
[33] = tested on: Respiratory syncytial virus; assay: Antiviral activity in RSV infected cotton rat model assessed as log reduction of viral titer at 10 mg/kg, iv 4 hrs prior to viral challenge; type: functional; method in brief: as §1
[34] = tested on: Respiratory syncytial virus; assay: Inhibition of RSV by MTT assay; type: functional, organism-based; conditions: human respiratory syncytial virus; method in brief: as §3

Cc1ccc(CCCO)c(NCc2ccc3nc(NCCCN4CCOCC4)n(Cc4nc(C)ccc4O)c3c2)c1
Activity [1]: 0.5 | AUC(0-inf) [2]: 246 ng·h/mL | Activity [3]: 0.5 | Activity [4]: 0.4 | Activity [5]: 0.6 | pEC90 [6]: 10 | EC50 ([6]; read-out: EC50): 0.03 ng/mL | EC50 ([6]; read-out: Log EC50 (converted)): 0.0501 nM | Activity [7]: 0.2 | pEC90 [8]: <6.7 | EC50 ([8]; read-out: EC50): 0.04 ng/mL | EC50 ([8]; read-out: Log EC50 (converted)): 0.0794 nM | pEC90 [9]: 9.6 | EC50 ([9]; human respiratory syncytial virus, HeLa): 0.07 ng/mL (≈ 0.000125 µM) | Cmax [10]: 47.3 ng/mL | Activity [11]: 1.5 | Activity [12]: 0.8 | clearance [13]: 90 mL/min/kg | pEC90 [14]: 10.1 | EC50 ([14]; read-out: EC50): 0.02 ng/mL | EC50 ([14]; read-out: Log EC50 (converted)): 0.0316 nM | pCC50 [15]: 5.1 | CC50 ([15]; Homo sapiens, M-HeLa): 4440 ng/mL (≈ 7.94 µM) | pEC90 [16]: 10.1 | EC50 ([16]; read-out: EC50): 0.02 ng/mL | EC50 ([16]; read-out: Log EC50 (converted)): 0.0316 nM | bioavailability [17]: 14% | Activity [18]: 0.2 | Activity [19]: 0.3 | Activity [20]: 1 | Activity [21]: 0.4 | half-life [22]: 25.1 h | Activity [23]: 1.2 | Activity [24]: 1.6 | Vd [25]: 79.3 L/kg | pEC90 [26]: 7.5 | EC50 ([26]; read-out: EC50): 7.03 ng/mL | EC50 ([26]; read-out: Log EC50 (converted)): 12.6 nM | pEC90 [27]: <4 | EC50 ([27]; read-out: EC50): 280 ng/mL | EC50 ([27]; read-out: Log EC50 (converted)): 501 nM | pEC90 [28]: 9.8 | EC50 ([28]; read-out: EC50): 0.04 ng/mL | EC50 ([28]; read-out: Log EC50 (converted)): 0.0794 nM | Activity [29]: 0.4 | Activity [30]: 0.9 | AUC(0-inf) [31]: 354 ng·h/mL | half-life [32]: 10.3 h | Activity [33]: 0.9

Cc1cccc(NCc2ccc3nc(NC4CCN(C)CC4)n(Cc4nc(C)ccc4O)c3c2)c1
EC50 [34]: 5.01 nM | pCC50 [15]: 4.7

Cc1ccc(O)c(Cn2c(NC3CCN(C)CC3)nc3ccc(CN(C)c4ccccc4)cc32)n1
EC50 [34]: 39.8 nM | pCC50 [15]: 5.2

Cc1ccc(O)c(Cn2c(NC3CCN(C)CC3)nc3ccc(C(O)c4ccccc4)cc32)n1 (centres undefined)
EC50 [34]: 158 nM | pCC50 [15]: <4

Cc1cc(C)cc(NCc2ccc3nc(NCCc4ccccc4)n(Cc4nc(C)ccc4O)c3c2)c1
EC50 [34]: > 100000 nM | pCC50 [15]: 4.4

Cc1cc(C)cc(NCc2ccc3nc(NCCCN4CCOCC4)n(Cc4nc(C)ccc4O)c3c2)c1
EC50 [34]: 1 nM | pCC50 [15]: 5 | half-life [22]: 13.7 h

Cc1cccc(CCc2ccc3nc(NC4CCN(C)CC4)n(Cc4nc(C)ccc4O)c3c2)c1
EC50 [34]: 20 nM | pCC50 [15]: 5.9

Cc1ccc(O)c(Cn2c(NCCCN3CCOCC3)nc3ccc(CNc4ccccc4CCCO)cc32)n1
EC50 [34]: 0.251 nM | pCC50 [15]: 4.9

Cc1cccc(SCc2ccc3nc(NC4CCN(C)CC4)n(Cc4nc(C)ccc4O)c3c2)c1
EC50 [34]: 251 nM | pCC50 [15]: 4.4

Cc1cccc(N(CCO)Cc2ccc3nc(NCCCN4CCOCC4)n(Cc4nc(C)ccc4O)c3c2)c1
EC50 [34]: 0.501 nM | pCC50 [15]: 5

Cc1cc(C)cc(NCc2ccc3nc(NC4CCN(C)CC4)n(Cc4nc(C)ccc4O)c3c2)c1
EC50 [34]: 2.51 nM | pCC50 [15]: 4.3

Cc1cc(C)cc(NCc2ccc3nc(NCC(O)CO)n(Cc4nc(C)ccc4O)c3c2)c1 (centres undefined)
EC50 [34]: 31.6 nM | pCC50 [15]: 4.3

Cc1cccc(C(=O)Nc2ccc3nc(NC4CCN(C)CC4)n(Cc4nc(C)ccc4O)c3c2)c1
EC50 [34]: 63.1 nM | pCC50 [15]: 4.3

Cc1cccc(/C=C/c2ccc3nc(NC4CCN(C)CC4)n(Cc4nc(C)ccc4O)c3c2)c1
EC50 [34]: 501 nM | pCC50 [15]: 5.6

Cc1cc(C)cc(N(CCCC(N)=O)Cc2ccc3nc(NCCCN4CCOCC4)n(Cc4nc(C)ccc4O)c3c2)c1
EC50 [34]: 0.251 nM | pCC50 [15]: 4.7 | half-life [22]: 10.4 h
